Test [1] concerns the target T1, 4,4'-diapophytoene synthase (Staphylococcus aureus, UniProt A9JQL9).
T1 sequence (A9JQL9 whole entry): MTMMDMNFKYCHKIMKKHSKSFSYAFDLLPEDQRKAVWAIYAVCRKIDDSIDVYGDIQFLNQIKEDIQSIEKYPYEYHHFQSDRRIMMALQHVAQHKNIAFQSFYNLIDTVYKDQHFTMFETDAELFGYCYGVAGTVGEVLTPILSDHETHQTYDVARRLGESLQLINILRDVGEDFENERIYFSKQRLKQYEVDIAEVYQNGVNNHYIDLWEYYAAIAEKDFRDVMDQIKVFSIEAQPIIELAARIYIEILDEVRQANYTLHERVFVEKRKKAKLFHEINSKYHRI
Kind of test: Inhibition of Staphylococcus aureus dehydrosqualene synthase expressed in Escherichia coli BL21 (DE3) cells by continuous spectrophotometric assay. The method in brief: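 His-tagged S. aureus CrtM, Ni-NTA purified after IPTG induction (1 mM, 4 h). Compounds preincubated with 2 μg CrtM for 30 min at 20 °C. Phosphate release followed by continuous spectrophotometric coupled assay. IC50 from dose-response fit; Ki derived from IC50 and reported Km.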

Another test has as its system Staphylococcus aureus. In words: Inhibition of staphyloxanthin biosynthesis in Staphylococcus aureus Pig1 isolate after 72 hrs. The test is classed as functional, organism-based. To be noted: PIG1, 72 h. A digest of the protocol:
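Wild-type clinical isolate Pig1 grown in THB (1 mL) with serially diluted compounds, 37 °C, 72 h, in duplicate. Cells centrifuged and washed twice with PBS. Pigment extracted with methanol, OD read at 450 nm. IC50 from dose-response fit of OD data.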

Test [2] deals with BL21-DE3. Kind of test: Selectivity ratio of IC50 for human squalene synthase to IC50 for Staphylococcus aureus dehydrosqualene synthase expressed in Escherichia coli BL21 (DE3) cells.
The subject of test [3] is BL21-DE3. Kind of test: Selectivity ratio of IC50 for human squalene synthase to IC50 for Staphylococcus aureus dehydrosqualene synthase expressed in Escherichia coli BL21 (DE3) cells assessed as relative selectivity relative to potassium 4-(3-phenoxyphenyl)-1-phosphonatobutane-1-sulfonate.
A further test deals with T2, Squalene synthase (Homo sapiens, UniProt P37268).
T2 sequence (P37268 whole entry): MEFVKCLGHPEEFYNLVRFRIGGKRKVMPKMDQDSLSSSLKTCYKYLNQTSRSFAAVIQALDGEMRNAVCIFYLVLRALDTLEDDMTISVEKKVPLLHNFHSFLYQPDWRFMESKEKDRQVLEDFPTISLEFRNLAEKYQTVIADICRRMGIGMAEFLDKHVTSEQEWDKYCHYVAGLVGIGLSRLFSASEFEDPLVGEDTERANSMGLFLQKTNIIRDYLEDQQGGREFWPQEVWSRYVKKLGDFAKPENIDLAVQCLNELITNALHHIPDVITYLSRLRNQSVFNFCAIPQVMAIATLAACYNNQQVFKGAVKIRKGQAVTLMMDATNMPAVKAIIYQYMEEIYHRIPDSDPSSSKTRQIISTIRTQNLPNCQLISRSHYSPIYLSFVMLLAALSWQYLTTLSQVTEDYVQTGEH
In words: Inhibition of human recombinant squalene synthase expressed in Escherichia coli BL21 (DE3) cells assessed as formation of 1,10-dioic acid metabolite by liquid scintillation.

pIC50, pKi: −log10 of the molar value.

Regarding `O=P(O)(O)C(CCCc1cccc(Oc2ccccc2C(F)(F)F)c1)S(=O)(=O)O` (stereo not given), the pIC50 – broadly, the negative decadic logarithm of the IC50, by convention in mol/L – is 4.27 in test [1] and 6.34 in the test with Staphylococcus aureus.

As for `O=P(O)(O)C(CCCc1cccc(Oc2ccc(F)cc2)c1)S(=O)(=O)O` (stereo not given), in test [1], the pKi – broadly, the Ki on a negative log10 scale, so that one unit is a factor of ten – is 8.30. For the same molecule, the pIC50 in the test with Staphylococcus aureus was 7.28.

Regarding `O=P(O)(O)C(CCCc1cc(Oc2ccc(F)cc2)ccc1F)S(=O)(=O)O` (stereo not given), the pIC50 is 5.68 in test [1] and 7.23 in the test on Staphylococcus aureus.

`O=P(O)(O)[C@H](CCCc1cccc(Oc2ccccc2)c1)S(=O)(=O)O` had a pIC50 in the test on Staphylococcus aureus of 7.30.

Molecule `O=P(O)(O)C(CCCc1ccc(-c2ccc(F)cc2F)cc1)S(=O)(=O)O` (stereo not given) showed a pIC50 with Staphylococcus aureus of 6.74.

For the molecule `O=P(O)(O)C(CCCc1cccc(Oc2ccc(O)cc2)c1)S(=O)(=O)O` (stereo not given), in the test with Staphylococcus aureus, the negative logarithm of the IC50 (pIC50) is 5.17.

As for `O=P(O)(O)C(CCCc1ccc(Oc2ccccc2)cc1)S(=O)(=O)O` (stereo not given), the pIC50 in the test on Staphylococcus aureus is 6.72.

Turning to `O=P(O)(O)C(CCCc1cccc(Oc2cccc(C(F)(F)F)c2)c1)S(=O)(=O)O` (stereo not given), the pIC50 in test [1] is 5.01; in the test on Staphylococcus aureus, 7.13.

Consider `O=P(O)(O)C(CCCc1cccc(Oc2ccc(Cl)cc2)c1)S(=O)(=O)O` (stereo not given), for which the figures for the negative logarithm of the IC50 (pIC50) (in test [1]; in the test on Staphylococcus aureus) were 5.60 and 7.41, respectively.

In the test with Staphylococcus aureus, `CCCOc1cccc(-c2ccc(CCCC(P(=O)(O)O)S(=O)(=O)O)cc2)c1` (stereo not given) had a pIC50 of 6.31.

As for `O=P(O)(O)C(CCCc1cccc(Oc2cccc(F)c2)c1)S(=O)(=O)O` (stereo not given), the pIC50 was 5.66 in test [1] and 6.66 in the test on Staphylococcus aureus.

`CCCCc1ccc(-c2ccc(CCCC(P(=O)(O)O)S(=O)(=O)O)cc2)cc1` (stereo not given): the pIC50 with Staphylococcus aureus was 6.80.

`O=P(O)(O)C(CCCc1cccc(Oc2ccc3occc3c2)c1)S(=O)(=O)O` (stereo not given): the pIC50 in test [1] was 5.68; with Staphylococcus aureus, 7.82.

In turn, `O=P(O)(O)C(CCCc1ccc(-c2ccc(C(F)(F)F)cc2)cc1)P(=O)(O)O` had a pKi in test [1] of 9.30. This molecule had a pIC50 in the test with Staphylococcus aureus of 5.96. Also, the Ratio IC50 was 0.014 with BL21-DE3 [2] and 4.8 with BL21-DE3 [3].

Consider `COc1ccc(Oc2ccc(F)cc2)cc1CCCC(P(=O)(O)O)S(=O)(=O)O` (stereo not given), for which the pIC50 with Staphylococcus aureus is 4.86.

`O=P(O)(O)C(CCCc1cccc(Oc2ccc(-c3ccco3)cc2)c1)S(=O)(=O)O` (stereo not given): the pIC50 in test [1] is 4.58; in the test with Staphylococcus aureus, 5.96.

Consider `O=P(O)(O)[C@@H](CCCc1cccc(Oc2ccccc2)c1)S(=O)(=O)O`, for which the figures for the pIC50 (in test [1]; with Staphylococcus aureus) were 4.32 and 6.51, respectively.

Take `CCCc1ccc(Oc2cccc(CCCC(P(=O)(O)O)S(=O)(=O)O)c2)cc1` (stereo not given): the pKi in test [1] was 8.30. Further, the pIC50 in the test with Staphylococcus aureus was 7.03.

In the test with Staphylococcus aureus, `O=P(O)(O)C(CCCc1cccc(Nc2ccccc2)c1)S(=O)(=O)O` (stereo not given) gave a pIC50 of 6.30.

In turn, `O=P(O)(O)C(CCCc1cccc(Oc2ccc(C(F)(F)F)cc2)c1)S(=O)(=O)O` (stereo not given) gave a pIC50 in the test on Staphylococcus aureus of 7.40.

On to `Cc1ccc(-c2ccc(CCCC(P(=O)(O)O)S(=O)(=O)O)cc2)cc1` (stereo not given), for which, in the test with Staphylococcus aureus, the pIC50 was 6.74.

For the molecule `O=P(O)(O)C(CCCc1cccc(Oc2ccc(Oc3ccccc3)cc2)c1)S(=O)(=O)O` (stereo not given), the pIC50 in the test with Staphylococcus aureus was 7.00.

As for `O=P(O)(O)C(CCCc1cccc(Oc2ccc(Cc3ccccc3)cc2)c1)S(=O)(=O)O` (stereo not given), the pIC50 in the test with Staphylococcus aureus is 7.31.

Molecule `O=P(O)(O)C(Cc1cccc(Oc2ccccc2)c1)S(=O)(=O)O` (stereo not given) gave a pIC50 in the test on Staphylococcus aureus of 4.47. Also, the figures for the Ratio IC50 with BL21-DE3 [2] and in the test with BL21-DE3 [3] were 0.0022 and 0.8, respectively.

As for `CCn1c2ccccc2c2cc(CCCC(P(=O)(O)O)S(=O)(=O)O)ccc21` (stereo not given), the pIC50 in the test on Staphylococcus aureus was 3.58.

Turning to `O=P(O)(O)C(CCCc1cccc(Oc2cc(F)cc(F)c2)c1)S(=O)(=O)O` (stereo not given), the pIC50 in test [1] was 5.34; in the test with Staphylococcus aureus, 7.82.

As to `O=P(O)(O)C(CCCc1cccc(Oc2ccc(Cl)c(Cl)c2)c1)S(=O)(=O)O` (stereo not given), the pIC50 is 5.66 in test [1] and 7.96 with Staphylococcus aureus.

Take `O=P(O)(O)C(CCCc1ccc(-c2ccccc2)cc1)S(=O)(=O)O` (stereo not given): the pIC50 in the test with Staphylococcus aureus is 6.46.

`O=P(O)(O)C(CCCc1cccc(Cc2ccccc2)c1)S(=O)(=O)O` (stereo not given) gave a pIC50 in the test with Staphylococcus aureus of 6.77.

`O=P(O)(O)C(CCCc1ccc(-c2ccccc2)cc1)P(=O)(O)O` gave a pKi in test [1] of 9.00. The molecule also showed a pIC50 in the test with Staphylococcus aureus of 5.66.

Consider `O=P(O)(O)C(CCCc1cccc(Oc2ccccc2)c1)S(=O)(=O)O` (racemic), for which the pIC50 with Staphylococcus aureus is 6.96.

Turning to `O=P(O)(O)C(CCCc1cccc(Oc2ccccc2F)c1)S(=O)(=O)O` (stereo not given), the pIC50 is 5.16 in test [1] and 6.29 with Staphylococcus aureus.

For `CP(=O)(O)C(CCCc1ccc(-c2ccccc2)cc1)P(=O)(O)O` (stereo not given), the results for the pIC50 (in test [1]; with Staphylococcus aureus; on Squalene synthase) were 5.27, 5.85 and 7.14, respectively. Moreover, the Ratio IC50 with BL21-DE3 [2] was 0.014; in the test with BL21-DE3 [3], 4.7.

Regarding `O=P(O)(O)C(CCCc1cccc(Oc2ccc(F)c(F)c2)c1)S(=O)(=O)O` (stereo not given), the results for the pIC50 (in test [1]; in the test on Staphylococcus aureus) were 5.77 and 6.96, respectively.

For the molecule `O=P(O)(O)C(CCCc1cccc(Oc2cc(Cl)cc(Cl)c2)c1)S(=O)(=O)O` (stereo not given), the pIC50 in test [1] was 5.20; in the test with Staphylococcus aureus it was 7.29.

In the test with Staphylococcus aureus, `CC(C)(C)c1ccc(Oc2cccc(CCCC(P(=O)(O)O)S(=O)(=O)O)c2)cc1` (stereo not given) had a pIC50 of 7.68.

The molecule `O=P(O)(O)C(CCc1cccc(Oc2ccccc2)c1)S(=O)(=O)O` (stereo not given) gave a pIC50 in the test on Staphylococcus aureus of 4.69. Besides, the Ratio IC50 in the test with BL21-DE3 [2] stood at 0.0011; with BL21-DE3 [3], 0.4.

In the test with Staphylococcus aureus, `O=P(O)(O)C(CCCc1cccc(Oc2ccccc2Cc2ccccc2)c1)S(=O)(=O)O` (stereo not given) showed a pIC50 of 7.72.

The values are drawn from ChEMBL document CHEMBL1140905.
